Laboratory results taken from ChEMBL document CHEMBL1134629, “Synthesis and biological evaluation of s-triazine substituted polyamines as potential new anti-trypanosomal drugs” (J Med Chem, 2001).

Tests used:
Adenosine transporter 1 = molecular target: T1, Adenosine transporter 1 (Trypanosoma brucei, UniProt Q9Y0I0); assay: Ability to inhibit adenosine uptake by the P2 transporter in Trypanosoma brucei
T1 sequence (Q9Y0I0 whole entry): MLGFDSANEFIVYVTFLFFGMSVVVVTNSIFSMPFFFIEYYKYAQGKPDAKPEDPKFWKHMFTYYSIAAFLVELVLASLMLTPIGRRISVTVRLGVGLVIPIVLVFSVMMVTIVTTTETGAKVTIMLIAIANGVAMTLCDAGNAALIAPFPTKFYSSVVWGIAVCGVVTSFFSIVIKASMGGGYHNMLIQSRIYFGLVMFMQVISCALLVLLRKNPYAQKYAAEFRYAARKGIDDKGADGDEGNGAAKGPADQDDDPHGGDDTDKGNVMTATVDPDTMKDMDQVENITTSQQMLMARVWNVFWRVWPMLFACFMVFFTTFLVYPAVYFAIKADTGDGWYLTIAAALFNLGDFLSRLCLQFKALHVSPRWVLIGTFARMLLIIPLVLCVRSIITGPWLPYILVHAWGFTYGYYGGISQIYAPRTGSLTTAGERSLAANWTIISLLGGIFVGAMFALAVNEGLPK
Summary of the method: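 T. b. brucei 427 cells (100 µL at 2 × 10⁸/mL) added to buffer with radiolabeled adenosine, 1 mM inosine to block P1 uptake, and varying inhibitor concentrations; 10 s at room temperature, then spun through 1-bromododecane oil, pellet radioactivity counted by scintillation. Apparent Ki from competitive inhibition equation; duplicate experiments.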

[1] = system: Trypanosoma brucei rhodesiense; assay: Inhibitory activity against T.b. rhodesiense; assay type: functional, organism-based
Rattus norvegicus = species on record: Rattus norvegicus; assay: Inhibitory activity against L-6 rat myoblast cells; assay type: functional, cell-based
Summary of the method: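 Noninfected rat L-6 skeletal myoblasts seeded at 2000 cells/well in RPMI 1640 with 10% FBS and 2 mM L-glutamine; serial drug dilutions as in the T. cruzi assay, 37 °C, 5% CO2; MIC determined microscopically after 4 days.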

[2] = Inhibitory activity against Trypanosoma cruzi; assay type: functional
Summary of the method: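 L-6 myoblasts (2000/well, RPMI 1640, 10% FBS, 2 mM L-glutamine) infected after 24 h with 5000 trypomastigotes of T. cruzi Tulahuen C2C4 carrying LacZ plus serial drug dilution; 4 days at 37 °C, 5% CO2. Intracellular amastigote growth read via CPRG/Nonidet colour at 540 nm after 2-4 h; IC50 from sigmoidal inhibition curve.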

[3] = system: Trypanosoma brucei brucei; assay: Inhibitory activity against Trypanosoma brucei; assay type: functional, organism-based

Ki (Adenosine transporter 1) [µM]	IC50 [1] [µM]	IC50 (Rattus norvegicus) [µM]	IC50 [3] [µM]	Structure (SMILES)	IC50 [2] [µM]
2.5	0.81	6.8	1.7	CN(C)c1nc(NCCCNCCCCCCCCCCCCNCCCNc2nc(N(C)C)nc(N(C)C)n2)nc(N(C)C)n1	0.8
3.2	2.3	143	17	CNc1nc(NC)nc(NCCCNCCCCCCCCCCCCNCCCNc2nc(NC)nc(NC)n2)n1	18
4.6	0.44	105	2	CN(C)c1nc(N)nc(CN(CCCNCCCCCCCCCCCCNCCCN(Cc2nc(N)nc(N(C)C)n2)Cc2nc(N)nc(N(C)C)n2)Cc2nc(N)nc(N(C)C)n2)n1	> 77
29	1.2	37.7	32	CN(C)c1nc(NCCCNCCCCCCCCCNCCCNc2nc(N(C)C)nc(N(C)C)n2)nc(N(C)C)n1	16
–	14	48.2	–	CCCCCCCCCCCCCCCCCCNc1nc(NC)nc(NC)n1	12
25	0.58	57.7	20	CNc1nc(NC)nc(NCCCNCCCCCCCCCCCCNCCCN)n1	31
17	0.94	135	84	CNc1nc(NC)nc(NCCCNCCCCCCCCCNCCCN)n1	23
10	9.6	274	40	CN(C)c1nc(N)nc(NCCCNCCCCCCCCCNCCCNc2nc(N)nc(N(C)C)n2)n1	> 123
0.6	1.3	14.2	14.7	CN(C)c1nc(NCCCNCCCCCCCCCCCCNCCCN)nc(N(C)C)n1	0.71
17	0.265	177	3	CN(C)c1nc(N)nc(CN(CCCNCCCCCCCCCNCCCN(Cc2nc(N)nc(N(C)C)n2)Cc2nc(N)nc(N(C)C)n2)Cc2nc(N)nc(N(C)C)n2)n1	54.8
0.5	16	295	> 100	Nc1nc(N)nc(NCCCNCCCCCCCCCCCCNCCCNc2nc(N)nc(N)n2)n1	> 13
14	17	289	4	CNc1nc(NC)nc(NCCCNCCCCCCCCCNCCCNc2nc(NC)nc(NC)n2)n1	> 130
0.24	3.5	50.9	> 100	CN(C)c1nc(N)nc(NCCCNCCCCCCCCCCCCNCCCNc2nc(N)nc(N(C)C)n2)n1	9.7
30	0.265	177	0.1	CNc1nc(CN(CCCNCCCCCCCCCNCCCN(Cc2nc(NC)nc(NC)n2)Cc2nc(NC)nc(NC)n2)Cc2nc(NC)nc(NC)n2)nc(NC)n1	76.8
2.4	0.18	76.6	2.9	CNc1nc(CN(CCCNCCCCCCCCCCCCNCCCN(Cc2nc(NC)nc(NC)n2)Cc2nc(NC)nc(NC)n2)Cc2nc(NC)nc(NC)n2)nc(NC)n1	> 77
0.135	9.8	–	2	CNc1nc(N)nc(NCCCNCCCCCCCCCCCCNCCCNc2nc(N)nc(NC)n2)n1	116
6.7	0.57	188	21	Nc1nc(N)nc(CN(CCCNCCCCCCCCCCCCNCCCN(Cc2nc(N)nc(N)n2)Cc2nc(N)nc(N)n2)Cc2nc(N)nc(N)n2)n1	> 85
19	128	–	> 100	Nc1nc(N)nc(NCCCNCCCCCCCCCNCCCNc2nc(N)nc(N)n2)n1	> 140
163	> 163	362	> 100	CC(CNCCCNc1nc(N)nc(N)n1)NCCCNc1nc(N)nc(N)n1 (centres undefined)	> 163
0.75	16	285	53	CNc1nc(N)nc(NCCCNCCCCCCCCCNCCCNc2nc(N)nc(NC)n2)n1	> 135
0.41	1.1	127	> 200	CNc1nc(N)nc(NCCCNCCCCCCCCCCCCNCCCN)n1	> 154
–	13	239	–	Nc1nc(N)nc(NCCCCCCCCCCCCNc2nc(N)nc(N)n2)n1	6
72	160	353	> 100	Nc1nc(N)nc(NCCCNCCCCNCCCNc2nc(N)nc(N)n2)n1	> 160
1	0.94	39.9	20	CN(C)c1nc(N)nc(NCCCNCCCCCCCCCCCCNCCCN)n1	32
55	> 152	338	> 100	Nc1nc(N)nc(NCCCNC2CCCCC2NCCCNc2nc(N)nc(N)n2)n1 (centres undefined)	> 152
125	> 152	338	> 100	Nc1nc(N)nc(NCCCNC2CCC(NCCCNc3nc(N)nc(N)n3)CC2)n1 (centres undefined)	> 152
82	4.02	220	32	Nc1nc(N)nc(CN(CCCNCCCCCCCCCNCCCN(Cc2nc(N)nc(N)n2)Cc2nc(N)nc(N)n2)Cc2nc(N)nc(N)n2)n1	> 88
